Assay outcomes: PubChem BioAssay, Sanford-Burnham Center for Chemical Genomics
A selection follows.
Apaf1 activ = human Apaf-1 activation; O14727; Apaf-1 apoptosome caspase-3 activation, DEVD-Rh110 fluorescence; stronger effect = lower value; activity change, negative = activation, % at 20 µM; 330,000 tested, 0.31% active; AID 489031;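 active = activity change at or below -40% at 20 µM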
Target sequence (O14727 whole entry, looked up): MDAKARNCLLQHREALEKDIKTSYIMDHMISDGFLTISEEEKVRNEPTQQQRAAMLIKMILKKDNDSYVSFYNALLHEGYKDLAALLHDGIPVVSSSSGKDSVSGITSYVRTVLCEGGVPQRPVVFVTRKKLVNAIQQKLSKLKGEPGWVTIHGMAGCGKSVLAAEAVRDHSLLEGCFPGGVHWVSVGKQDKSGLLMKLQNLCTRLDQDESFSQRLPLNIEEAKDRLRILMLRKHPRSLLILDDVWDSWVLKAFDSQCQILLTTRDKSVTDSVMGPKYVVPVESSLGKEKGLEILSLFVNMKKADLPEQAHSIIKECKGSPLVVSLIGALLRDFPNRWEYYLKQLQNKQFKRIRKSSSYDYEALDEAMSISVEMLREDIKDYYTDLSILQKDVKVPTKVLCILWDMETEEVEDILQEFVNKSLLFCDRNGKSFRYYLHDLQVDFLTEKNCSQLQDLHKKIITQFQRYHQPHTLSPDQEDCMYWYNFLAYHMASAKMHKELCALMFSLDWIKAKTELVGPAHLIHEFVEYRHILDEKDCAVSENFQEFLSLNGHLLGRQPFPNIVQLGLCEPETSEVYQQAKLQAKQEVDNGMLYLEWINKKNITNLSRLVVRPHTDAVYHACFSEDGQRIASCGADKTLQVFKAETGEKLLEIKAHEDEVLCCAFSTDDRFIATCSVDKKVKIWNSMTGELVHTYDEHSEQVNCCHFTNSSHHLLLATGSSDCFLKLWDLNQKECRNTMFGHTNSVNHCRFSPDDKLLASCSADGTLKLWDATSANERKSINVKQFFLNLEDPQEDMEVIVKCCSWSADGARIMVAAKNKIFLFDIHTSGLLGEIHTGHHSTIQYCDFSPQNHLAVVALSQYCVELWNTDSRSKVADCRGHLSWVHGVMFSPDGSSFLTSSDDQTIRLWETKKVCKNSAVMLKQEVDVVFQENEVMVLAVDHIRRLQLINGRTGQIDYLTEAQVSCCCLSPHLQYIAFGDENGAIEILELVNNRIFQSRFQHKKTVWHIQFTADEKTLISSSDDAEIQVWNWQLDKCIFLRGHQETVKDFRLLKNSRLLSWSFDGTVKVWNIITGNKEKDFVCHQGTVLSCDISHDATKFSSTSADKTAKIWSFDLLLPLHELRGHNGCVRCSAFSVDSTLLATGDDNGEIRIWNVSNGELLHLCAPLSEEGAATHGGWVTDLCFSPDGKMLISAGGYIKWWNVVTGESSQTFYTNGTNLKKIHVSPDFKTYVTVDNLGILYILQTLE
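system = biochemical Apaf-1 apoptosome reconstitution | buffer or medium = 20 mM HEPES pH 7.5 with CHAPS, BSA | also added = dATP and cytochrome c as apoptosome triggers, (Z-DEVD)2-Rh110 substrate | incubation = 30 min compound preincubation and 50 min reaction, both room temperature | measured by = fluorescence, 540 nm emission, 480 nm excitation | read-out basis = Caspase-3 cleavage activity downstream of Apaf-1 activation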
* = called active by the depositor.

SMILES | Apaf1 activ
O=C(Nc1ccnn1C1CCN(C/C=C/c2ccccc2)CC1)c1ccccc1Cl | -61*
Cc1ccc(NC(=S)Nc2cccc3cnccc23)cc1 | 96
CCc1ccc(S(=O)(=O)/N=C2\C=C(Nc3ccc(O)cc3)C(=O)c3ccccc32)cc1 | 95
CCCn1nc(C(=O)Nc2ccc(-n3cnnn3)cc2)c2ccccc2c1=O | 71
Cc1ccc(C(=O)NC(=S)Nc2cccc3nsnc23)cc1 | 59
CS(=O)(=O)N(CC(=O)Nc1ccccc1C(=O)N1CCCC1)c1cccc([N+](=O)[O-])c1 | -71*
O=C(c1ccc(-c2cccc(C(F)(F)F)c2)o1)N1CCCC(C(F)(F)F)C1 (centres undefined) | 43
O=C(Nc1nc2c(Cl)cccc2s1)c1ccc([N+](=O)[O-])o1 | -120*
O=C(c1ccccc1)c1ccc(OCC(O)CNC2CCCc3ccccc32)cc1 (centres undefined) | 52
C#CCOCCOCCOCCNc1nc(N2CCN(C(=O)CCCCCCCCCCNC(=O)[C@H](CCCN=C(N)N)n3cc(C[C@@H](C)CC)nn3)CC2)nc(N2CCN(C(=O)CCCCCCCCCCNC(=O)[C@@H]([C@H](C)CC)n3cc(CCCCCN)nn3)CC2)n1 | 80
CCCCC(=O)NC(c1ccc(C(C)C)cc1)c1ccc2cccnc2c1O (centres undefined) | -463*
O=C(NCCc1c[nH]c2ccccc12)OCCSS(=O)(=O)O | -93*
NC(N)=NC(N)=Nc1cccc2ccccc12 | 83
COc1ccc(CCn2c(N)c(C(=O)NCc3ccco3)c3nc4ccccc4nc32)cc1OC | 63
CSCCC(NC(=O)c1ccccc1Br)C(=O)N1CCN(C(C)=O)CC1 (centres undefined) | 48
Cc1ccc(N(CC2=NCCN2)c2cccc(O)c2)cc1 | -2
CCN(c1ccccc1)S(=O)(=O)c1cccc(C(=O)NCCN2CCOCC2)c1 | 44
O=C(Nc1ccc(-c2nc3ccc(NC(=O)c4cccs4)cc3[nH]2)cc1)c1cccs1 | 69
O=C1C(Cl)=C(N2CCCCC2)C(=O)C(Cl)=C1c1cnc(N2CCCCC2)s1 | 48
O=C(NC(Cc1ccc2c(c1)OCO2)C(=O)NC(Cc1ccccc1)C(=O)O)c1ccccc1 (centres undefined) | -42*
CN(C)CCCN(C(=O)c1ccc(S(=O)(=O)N2CCCCC2)cc1)c1nc2cc3c(cc2s1)OCO3 | 42
C=CC(=O)Nc1ccc(Nc2nc(NC3CCC(N(C)C)CC3)nc3c2ncn3C(C)C)cc1 (centres undefined) | 46
Cn1c(-c2sccc2OCc2ccccc2)n[nH]c1=S | -289*
COc1ccc(C2(c3ccc(OC)cc3)NC(=O)N(CC(=O)N(C)C)C2=O)cc1 | -131*
Cc1cccc(NC(=O)NCc2ccc3c(c2)cc(C)n3C)c1 | 54
SMILES | Apaf1 activ
Oc1ccc(C[C@@H]2CNCCN2CCC23CC4CC(CC(C4)C2)C3)cc1 | 47
COc1ccc2cc1Oc1ccc(cc1)CC1c3c(cc(OC)c4c3Oc3cc5c(cc3O4)CCNC5C2)CCN1C (centres undefined) | 41
COc1ccccc1CCn1c(N)c(C#N)c2nc3ccccc3nc21 | 40
COc1ccc(Nc2ccc3c(c2)=NC2(CCCCC2)[N+]=3[O-])cc1 | 80
CC1=NN(c2ccccc2)C(=O)/C1=C\c1ccc(Oc2ccc([N+](=O)[O-])cc2[N+](=O)[O-])cc1 | 92
O=C1NC(Cc2ccc(O)cc2)c2nc3ccc(Cl)cc3c(=O)n2-c2ccc(Cl)cc21 (centres undefined) | -42*
COc1ccc(NS(=O)(=O)c2cccc(C(=O)N/N=C/c3cn(-c4ccccc4)nc3-c3ccc(OC)cc3)c2)cc1 | -45*
COc1ccc(N=C2C(=Nc3ccc(OC)cc3)N(c3ccc(OC)cc3)C(=S)N2c2ccccc2)cc1 | 75
Cn1c(CN2CCCC2)nc2cc(NC(=O)COc3ccccc3)ccc21 | 53
FC(F)(F)C1=Nc2cccc3cccc(c23)N1 | 66
O=C1c2ccccc2C(=O)C1(O)O | 68
CCCCCCCNC(=O)C1(CC2CC(c3cccc(Br)c3)=NO2)CCNCC1 (centres undefined) | 46
N[C@@H](Cc1cc(I)c(Oc2ccc(O)c(I)c2)c(I)c1)C(=O)O | 4
O=C(NC1CC2CCCC(C1)N2S(=O)(=O)c1ccccc1)c1ccco1 (centres undefined) | 42
O=C(NNc1cc(N2CCCC2)nc(N2CCCC2)n1)c1ccc([N+](=O)[O-])cc1 | 98
CN1CCN(S(=O)(=O)c2cccc(C(=O)Nc3cc(C(F)(F)F)ccc3N3CCCCC3)c2)CC1 | 40
Cc1ccc(-c2noc(CCC(=O)N3CCN(c4cccc(C(F)(F)F)c4)CC3)n2)cc1 | 42
CCc1nn(CCCC(=O)NCc2ccccc2Br)c(=O)c2cc3occc3n12 | 46
O=C(C(Cc1ccccc1)N1C(=O)c2ccccc2C1=O)N1c2ccccc2CCc2ccccc21 (centres undefined) | 40
O=C1NC2=C(CCc3ccccc32)C(c2ccccc2)N1 (centres undefined) | 91
CC(=O)c1cccc(NC(=S)Nc2cccc3ccccc23)c1 | 81
Cc1[nH]n(-c2ccc([N+](=O)[O-])cc2)c(=O)c1/C=N/N1CCOCC1 | 44
N#C/C(=C/c1ccc(OCc2ccc(C(=O)O)cc2)c(Br)c1)c1cccc(F)c1 | -335*
CCCC[n+]1ccn(C2=C([O-])c3ccccc3C(=O)/C2=N\S(=O)(=O)c2ccccc2)c1 | 59
Cc1ccc(C(C[N+](=O)[O-])c2c(C)[nH]n(-c3ccccc3)c2=O)cc1 (centres undefined) | 93
SMILES | Apaf1 activ
CCN1/C(=C/c2ccc3ccccc3[n+]2CC)C=Cc2ccccc21 | 41
O=C(NNc1cc(N2CCOCC2)nc(N2CCOCC2)n1)c1ccc([N+](=O)[O-])cc1 | 97
CCN(CC)c1ccc(NC(=O)CCS(=O)(=O)c2ccc(Br)cc2)c(C)c1 | -136*
O=C(COC(=O)c1ccccc1Sc1ccc(C(F)(F)F)cc1[N+](=O)[O-])NC(=O)NC1CCCC1 | 40
COc1ccc(-c2sc3ccccc3c2-c2ccc(OCCN3CCCCC3)cc2)cc1 | 55
CCCOc1ccc(C2C(C(=O)c3ccco3)=C(O)C(=O)N2CCN2CCOCC2)cc1OC (centres undefined) | -492*
CC(C(O)c1ccc(O)cc1)N1CCC(Cc2ccccc2)CC1 (centres undefined) | 2
CCCCCCCCCCCCCCCC[n+]1cccc2ccccc21 | 91
C#CCOCCOCCOCCNc1nc(N2CCN(C(=O)CCCCCCCCCCNC(=O)[C@H]([C@@H](C)CC)n3cc(CCCCN=C(N)N)nn3)CC2)nc(N2CCN(C(=O)CCCCCCCCCCNC(=O)[C@H](CO)n3cc(CCCCCN)nn3)CC2)n1 | 85
C=C(C)C(=O)Nc1cccc(C2=NOC3(C2)C[C@H](C(N)=O)N(C(=O)CC)C3)c1 (some centres undefined) | -271*
COc1ccc(C2C(C(=O)c3ccco3)=C(O)C(=O)N2CCCn2ccnc2)c(OC)c1 (centres undefined) | 57
COc1ccc(-c2cc(C(F)(F)F)n3ncc(C(=O)NCC4CCCO4)c3n2)cc1OC (centres undefined) | -496*
Cc1cc(C)c(C2=CC(c3ccccc3)n3ncnc3N2)cc1C (centres undefined) | -215*
CCCCOc1cc(NCc2ccccc2)c2ncn(C(C)C)c2c1 | 61
O=C1c2ccccc2-c2nnc(-c3ccc(F)cc3)cc21 | 78
COc1ccc(-c2coc3c(CN4CCCCC4)c(O)c(CN4CCCCC4)c(O)c3c2=O)cc1 | 42
COc1ccccc1-c1c(C#N)c(N)nc2c1CCc1ccccc1-2 | 96
COc1cccc2c1C(=O)c1c(O)c3c(c(O)c1C2=O)C[C@@](O)(C(=O)CO)C[C@@H]3O[C@H]1C[C@H](N)[C@@H](O)[C@H](C)O1 | 56
CN(CCCN1c2ccccc2CCc2ccccc21)CC(=O)c1ccc(Cl)cc1 | 44
Cc1noc(C)c1S(=O)(=O)N1CCN(C(c2ccccc2)c2ccc(Cl)cc2)CC1 (centres undefined) | -108*
Oc1c(Br)cc(Br)cc1C=Nc1ccc2[nH]ncc2c1 | 84
